In test [1] the test system is CHO-AA8. The experiment in a line: Growth inhibition activity was measured in repair proficient AA8 cells under aerobic conditions (4 hours drug exposure). The test is classed as functional, cell-based. The note with it: Cricetulus griseus, CHO-AA8, 4 h.
The test system of test [2] is CHO-AA8. Put plainly: Activity to reduce the surviving fraction to 10% (CT10) was used as an inverse measure of cytotoxic potency in aerobic conditions. The test is classed as functional, Cricetulus griseus. In short, it runs like this: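 Clonogenic survival assay in magnetically stirred 10 mL suspensions of late-log AA8 cells (10⁶/mL) under continuous gassing with 5% CO₂ in air. Samples were removed periodically during drug exposure. CT₁₀ is the concentration × time giving 10% surviving fraction, used as an inverse measure of cytotoxicity.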

In a further test the test system is UV4. The experiment in a line: Growth inhibition activity was measured in repair deficient UV4 cells under aerobic conditions (4 hours drug exposure). Particulars: Cricetulus griseus, UV4, 4 h. The test is classed as functional, cell-based.
The nature of test [3]: Ratio of activities reducing surviving fraction to 10% (T10) under aerobic vs hypoxic conditions. The test is classed as functional. In a few lines:
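Late-log AA8 cells (10⁶/mL) in stirred 10 mL suspensions were gassed continuously with 5% CO₂ in air or in N₂, with periodic sampling for clonogenic survival. The time to 10% survival (T₁₀) was found under each gas at the same drug concentration. The value is the mean of air/N₂ T₁₀ ratios; errors are ranges (two determinations) or standard errors.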

The values below come from ChEMBL document CHEMBL1128670, “Hypoxia-selective antitumor agents. 11. Chlorambucil N-oxide: a reappraisal of its synthesis, stability, and selective toxicity for hypoxic cells” (J Med Chem, 1995).

Where only a bound is given, the exact number is not on record here.

As for `O=C(O)CCCc1ccc(N(CCCl)OCCCl)cc1`, the IC50 was 456 µM with CHO-AA8 [1] and 176 µM in the test with UV4. Moreover, the CT10 in the test on CHO-AA8 [2] was more than 2400 µM·h.
As to `O=C(O)CCCc1ccc(NCCCl)cc1`, the concentration for half-maximal inhibition (IC50) with CHO-AA8 [1] is more than 250 µM; with UV4 it was 90 µM. In test [3], the Ratio came out at 1.26. The CT10 in the test on CHO-AA8 [2] was 2080 µM·h.
For `O=C(O)CCCc1ccc(N(CCCl)CCCl)cc1` [CHLORAMBUCIL], the values for the IC50 with CHO-AA8 [1] and in the test on UV4 were 38 µM and 1.2 µM, respectively. Moreover, the Ratio in test [3] worked out at 1.28. The molecule also yielded a CT10 with CHO-AA8 [2] of 85.2 µM·h.
